OXTR ag – human OXTR agonism. P30559. CHO-OTR cells, Fluo-8 calcium fluorescence; normalized: DMSO 0%, oxytocin 100%. activation, % at 3 µM. hit rate 0.32% among 320,000. AID 2435;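 active = activation above the mean of all tested compounds plus 3 SD, cutoff set per screening run, cut at about 20% in these data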;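 note: peak over basal fluorescence ratio from a 100 s FLIPR kinetic read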
TRPN1 ag – zebrafish TRPN1 (NompC) channel agonism | HEK293 zebrafish TRPN1-YFP, Fluo-8 calcium fluorescence; 100% = response to 87 µM carbachol | activation, % at 3 µM | hit rate 0.18% among 220,000 | AID 1424;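 active = activation above its plate's cutoff, the mean activation of test wells on that plate plus 3 SD, cut at about 19% in these data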
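Control set: carbachol 87 µM as high control, DMSO as low control; system: HEK293 stable line with zebrafish TRPN1-YFP; read-out: % activation versus carbachol response; detection: intracellular calcium fluorescence with Fluo-8; doses: single test compound dose, 3 µM nominal, 0.3% DMSO; schedule: dye 1 h 37 °C plus 30 min RT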
OXTR potentiator – human OXTR potentiation; activation, % at 3 µM; hit rate 0.061% among 320,000; CHO-OTR cells, Fluo-8 calcium fluorescence, potentiator mode; 0% = oxytocin EC15, 100% = EC100; P30559;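 active = activation above that plate's cutoff, the mean activation of tested compounds plus 3 SD, cut at about 6.6% in these data, passing the limit was not always enough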
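System: human OTR in CHO cells / Also added: sub-maximal oxytocin, roughly EC15 / Control set: EC15 oxytocin low, 75 nM oxytocin high / Schedule: 6 min compound pre-incubation at room temperature, 100 s kinetic read / Compound: single-point 3.0 µM / Replication: singlicate / Technique: Fluo-8 calcium dye fluorescence / Read-out basis: % activation of max/min ratio relative to oxytocin controls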
TRPML3 ag – activates the human TRPML3 channel | Q8TDD5 | HEK293 TRPML3-YFP, Fluo-8 calcium fluorescence; 100% = the carbachol control signal | activation, % at 3 µM | hit rate 0.29% among 220,000;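 active = activation above its plate's cutoff, the mean activation of the plate's test wells plus 3 SD, cut at about 12% in these data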
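system = HEK293 cells stably carrying human TRPML3-YFP | doses = one concentration, 3 µM nominal, 0.3% DMSO | timing = dye loading 1 h 37 °C then 30 min ambient, 125 s read | detection = Fluo-8 calcium dye fluorescence, ex 470-495, em 515-575 nm | benchmarks = high control carbachol 87 µM, low control DMSO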
CRFR2-BP ag – CRF-BP/CRF-R2 complex agonism | HEK293 CRF-R2/CRF-BP, calcium dye fluorescence (FLIPR); percent of saturating CRF peptide response | activation, % at 13.2 µM | hit rate 0.46% among 350,000 | AID 588473;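 active = activation of at least 50%, plus an integration ratio under a set limit after plate pattern correction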
V1aR counter – counter-screen for oxytocin receptor agonists: human V1a receptor agonists; CHO-V1R cells, Fluo-8 calcium fluorescence, agonist mode; 0% DMSO, 100% 3 nM vasopressin; AID 2797; activation, % at 3 µM; hit rate 0.25% among 320,000;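 active = activation above the mean activation of all tested compounds plus 3 SD, per screening run, cut at about 20% in these data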;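 note: signal is peak over basal fluorescence ratio across a 100 second FLIPR read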
Target sequence (P37288 whole entry, looked up): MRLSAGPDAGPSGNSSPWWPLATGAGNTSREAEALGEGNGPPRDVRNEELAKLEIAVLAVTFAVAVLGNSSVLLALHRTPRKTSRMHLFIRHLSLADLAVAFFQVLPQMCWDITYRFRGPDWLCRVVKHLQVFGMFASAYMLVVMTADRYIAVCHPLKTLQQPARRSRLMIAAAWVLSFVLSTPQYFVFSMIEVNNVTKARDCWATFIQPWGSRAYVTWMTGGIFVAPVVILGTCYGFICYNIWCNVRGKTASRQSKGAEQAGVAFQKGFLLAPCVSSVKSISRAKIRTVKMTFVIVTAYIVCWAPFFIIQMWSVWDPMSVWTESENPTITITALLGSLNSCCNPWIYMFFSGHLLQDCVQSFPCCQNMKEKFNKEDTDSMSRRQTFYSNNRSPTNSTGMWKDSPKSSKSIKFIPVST
Numbers stand for hits; - = inactive; . = not tested or not shown. Rows were chosen to be rich in hits. Some 0.85% of all compounds tested hit in one or more screens of this group.

SMILES	OXTR ag	TRPN1 ag	OXTR potentiator	TRPML3 ag	CRFR2-BP ag	V1aR counter
Cc1cc2nc(/C(C#N)=C\c3ccc(-c4ccccc4C(=O)O)o3)[nH]c2cc1C	-	.	-	.	100.1	-
Nc1c(C=C2C=CC(=O)C=C2)c(=O)nc2sc(CC(=O)N3CCOCC3)nn12	-	.	-	.	-	-
Cc1onc(-c2ccccc2)c1C(=O)NCc1ccco1	-	-	-	-	-	-
N#C/C(=N\Nc1cccc([N+](=O)[O-])c1)C(=O)c1ccc(Br)cc1	-	-	-	-	-	-
O=C(Nc1ccccc1)Nc1ncc([N+](=O)[O-])s1	.	22	.	17	-	.
COc1ccccc1NC(=O)C1=C(C)NC2=C(C(=O)CC(c3ccc(OC)c(OC)c3)C2)C1c1coc2ccccc2c1=O (configuration not stated)	-	-	-	-	-	-
COCc1ccc(CN2CCC(n3nccc3NC(=O)c3ccc4c(c3)OCO4)CC2)o1	.	.	.	.	-	.
CC1=C/C(=N\OS(=O)(=O)c2ccccc2)C(C(C)C)=CC1=O	-	-	-	35	-	-
CCOc1ccc(S(=O)(=O)Nc2nc3ccccc3nc2-n2ccc(=NC(=O)c3ccccc3C)cc2)cc1	-	37.3	-	13.5	-	-
Cc1cc2c(cc1S(=O)(=O)CCC(=O)NC1CCCCC1C)OCC(=O)N2 (configuration not stated)	-	.	-	.	83.3	-
COc1cc(-c2noc(C)c2-c2ccc(N(C)C)nc2)cc(OC)c1OC	35.7	.	-	.	53.2	33.9
O=C(NNC(=O)c1nc2ccccc2[nH]1)OCc1ccccc1	-	.	-	.	-	-
O=C(NNC(=S)NC(=O)c1ccc(Br)cc1)c1cccc([N+](=O)[O-])c1	31	.	-	.	-	64
Cc1cc(=O)[nH]c(SCC(=O)Nc2ccc(Br)cc2)c1C#N	-	-	-	-	67	-
CCOC(=O)C1CCN(C(=O)c2ccc(S(=O)(=O)Nc3ccccc3Cl)cc2)CC1	.	.	.	.	-	.
O=[N+]([O-])c1ccc(/C=C/C2=NN(c3ccccc3)C(c3ccco3)C2)o1 (configuration not stated)	.	23.3	.	20.5	65.8	.
O=C1CCN2C=Nc3cccc4ccc1c2c34	38	-	-	-	-	29
C[C@@]12C(=O)NCC(=O)N1[C@@H]1c3cc(Br)ccc3OC[C@@H]1[C@@H]2c1ccccc1	-	.	-	.	-	-
Cc1cc(NC(=O)CSc2nnc(-c3ccccc3F)n2N)no1	-	.	-	.	-	-
Cc1ccc(CNC(=O)CS(=O)(=O)c2cn(CC(=O)N3CCOCC3)c3ccccc23)cc1	-	.	-	.	-	-
O=C(NC(=S)NNC(=O)c1ccccc1O)c1ccc([N+](=O)[O-])cc1	-	.	-	.	50	-
NC(=O)NC(=O)COC(=O)CC12CC3CC(CC(C3)C1)C2	-	-	-	-	-	-
CCOC(=O)c1cc(C(=O)NC(C)c2ccccc2)c(C)[nH]c1=O (configuration not stated)	-	-	-	-	-	-
O=C(NNC(=O)c1ccc([N+](=O)[O-])cc1)c1ccc(Br)cc1	-	.	-	.	-	-
CSCCC(NC(=O)c1ccccc1)C(=O)N/N=C(\C)c1ccccc1 (configuration not stated)	-	-	-	-	112	-
SMILES	OXTR ag	TRPN1 ag	OXTR potentiator	TRPML3 ag	CRFR2-BP ag	V1aR counter
C=CCC[C@H](Cc1ccc(F)cc1)C(=O)OC[C@@H](Cc1c[nH]c2ccccc12)NC(=O)[C@@H](CC=C)CC(=O)N[C@@H](CO)Cc1ccccc1	-	.	-	.	-	-
O=C(Nc1ccc(S(=O)(=O)Nc2ccccc2)cc1)c1ccc(CN2CCOCC2)cc1	-	19.5	-	-	-	-
O=C(Nc1ccc(NC(=O)c2cccc([N+](=O)[O-])c2)cc1)c1cccc([N+](=O)[O-])c1	-	.	-	.	-	-
FC(F)(F)c1ccccc1CN1CCCC(N2CCN(c3ccccc3)CC2)C1 (configuration not stated)	-	.	-	.	-	-
CC(=O)N1CCN(c2ccccc2NC(=O)COc2ccccc2C)CC1	-	-	-	-	-	-
CC1(C)CCN2CCC(C)(C)c3c(O)ccc1c32	24.7	.	-	.	117.8	28.2

Assay outcomes as filed in PubChem BioAssay.
